Measured values published in ChEMBL document CHEMBL1821696, “Substitution of the phosphonic acid and hydroxamic acid functionalities of the DXR inhibitor FR900098: an attempt to improve the activity against Mycobacterium tuberculosis” (Bioorg Med Chem Lett, 2011).
pIC50: −log10 of the molar value. In brackets after ≈: the same amount, converted by molar mass.

Assays:
[1] = biological target: T1, 1-deoxy-D-xylulose 5-phosphate reductoisomerase (Mycobacterium tuberculosis) (UniProt P9WNS1); test: Inhibition of Mycobacterium tuberculosis DXR assessed as reduction of 1-deoxy-D-xylulose 5-phosphate into 2-C-methyl-D-erythritol-4-phosphate at 100 uM measured for every 5 secs upto 500 secs by spectrophotometry analysis
T1 sequence (whole entry): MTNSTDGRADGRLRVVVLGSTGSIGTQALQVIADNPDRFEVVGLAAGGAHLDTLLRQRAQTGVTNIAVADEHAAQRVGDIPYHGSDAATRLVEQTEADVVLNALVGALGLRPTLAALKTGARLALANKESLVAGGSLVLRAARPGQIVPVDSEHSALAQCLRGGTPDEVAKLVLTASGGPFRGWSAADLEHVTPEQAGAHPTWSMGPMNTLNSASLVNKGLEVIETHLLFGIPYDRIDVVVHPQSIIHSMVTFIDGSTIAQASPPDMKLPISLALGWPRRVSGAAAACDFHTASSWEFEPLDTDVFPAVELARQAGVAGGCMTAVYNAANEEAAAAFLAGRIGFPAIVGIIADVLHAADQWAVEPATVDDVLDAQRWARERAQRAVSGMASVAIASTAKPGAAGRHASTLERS
Procedure, shortened: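 MtDXR reaction in 50 mM HEPES-NaOH pH 7.5, 100 mM NaCl, 1.5 mM MnCl2, 0.2 mM NADPH, 0.2 mM DXP and a single inhibitor concentration. Started by adding DXP and run at 22 °C. NADPH consumption read as A340 every 5 s for 500 s. Initial velocity from the linear slope gives % inhibition relative to the uninhibited reaction.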

[2] = biological target: T2, 1-deoxy-D-xylulose 5-phosphate reductoisomerase (Mycobacterium tuberculosis, UniProt P9WNS1); test: Inhibition of Mycobacterium tuberculosis DXR assessed as reduction of 1-deoxy-D-xylulose 5-phosphate into 2-C-methyl-D-erythritol-4-phosphate measured for every 5 secs upto 500 secs by spectrophotometry analysis
T2 sequence (P9WNS1 whole entry): T1 sequence (whole entry)
Procedure, shortened: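 MtDXR in 50 mM HEPES-NaOH pH 7.5, 100 mM NaCl, 1.5 mM MnCl2, 0.2 mM NADPH and 0.2 mM DXP, started with DXP at 22 °C. A340 read every 5 s for 500 s. Six inhibitor concentrations spanning 0.01–1000. Initial-rate activities relative to the uninhibited reaction were fitted to a Hi/Lo four-parameter curve for IC50.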

[3] = system: Mycobacterium tuberculosis; test: Antimycobacterial activity against Mycobacterium tuberculosis by whole-cell assay; format: functional

Row | Structure (SMILES) | inhibition [1] [%] | pIC50 [2] | MIC [3] [µg/mL]
1 | O=C1NC(=O)C(CCP(=O)(O)O)N1 (configuration not stated) | 8 | – | –
2 | O=P(O)(O)CCc1ccc(O)c(O)c1 | 78 | 4.39 | > 512
3 | CC(=O)N(O)CCC1NC(=O)NC1=O (configuration not stated) | 13 | – | –
4 | CC(=O)N(O)CCCC(=O)NS(C)(=O)=O | 29 | – | –
5 | CC(=O)N(O)CCCc1nnn[nH]1 | 0 | – | –
6 | O=C1N[C@H](CCP(=O)(O)O)CO1 | 0 | – | –
7 | O=c1cccc(CCP(=O)(O)O)n1O | 61 | 4.28 | > 512
8 | CC(=O)N(O)CCCS(=O)(=O)O | 36 | < 4.00 | –
9 | O=c1oc2cccnc2n1CCCP(=O)(O)O | 11 | – | –
10 | CC(=O)N(O)CCCP(=O)(O)OCCc1ccccc1 | 23 | – | –
11 | CC(=O)N(O)CCCC(=O)O | 0 | – | –
12 | O=c1oc2cc(Br)cnc2n1CCCP(=O)(O)O | 7 | – | –
13 | CC(=O)N(O)CCc1c(C(=O)O)noc1C | 41 | 3.82 | > 512
14 | O=c1oc2cc(-c3ccccc3)cnc2n1CCCP(=O)(O)O | 11 | – | 256 (≈ 766 µM)
